# In ChEMBL document CHEMBL1149895, “Steroids and flavonoids from Physalis alkekengi var. franchetii and their inhibitory effects on nitric oxide production” (J Nat Prod, 2008):
# Tested on: RAW264.7
# Test: Inhibition of LPS-induced nitric oxide production in mouse RAW264.7 cells assessed as nitrite formation
# Assay type: functional, cell-based
# Outline: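 RAW 264.7 cells in RPMI 1640 with 10% heat-inactivated FBS, penicillin and streptomycin, seeded at 1 × 10^5 cells/well and allowed to adhere 2 h at 37 °C in 5% CO2. LPS 1 µg/mL with or without compound (DMSO 0.2% v/v final) for 24 h. Supernatant nitrite read by Griess reagent against a 0–100 µM sodium nitrite line. Inhibition taken relative to LPS-only and untreated wells. Triplicate, mean ± SD of three independent experiments.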
row,IC50,Structure (SMILES)
1,17.1 µM,C[C@@H]1C(=O)O[C@@H]2C[C@@]1(C)[C@@H]1C(=O)[C@]3(O)O[C@]14[C@@]2(C)OC(=O)[C@@]4(O)CC[C@H]1[C@H]3[C@H](O)C=C2CC=CC(=O)[C@@]21C [PHYSALIN O]
2,84 µM,CO[C@H]1C=C2C=C[C@@H]3[C@H](CC[C@]4(O)C(=O)O[C@@]5(C)[C@H]6C[C@](C)([C@H](C)C(=O)O6)[C@H]6[C@@]3(O)C(=O)O[C@@]654)[C@@]2(C)C(=O)C1 [PHYSALIN I]
3,75.7 µM,C[C@]12C(=O)C[C@@H](O)C=C1C=C[C@@H]1[C@@H]2CC[C@]2(O)C(=O)O[C@@]3(C)[C@H]4C[C@]5(C)[C@@H](CO[C@@]16O[C@@]32[C@H]5C6=O)C(=O)O4 [PHYSALIN Z]
4,79.2 µM,C[C@]12C(=O)C[C@@H](O)CC1=CC[C@@H]1[C@@H]2CC[C@]2(O)C(=O)O[C@@]3(C)[C@H]4C[C@]5(C)[C@@H](CO[C@@]16O[C@@]32[C@H]5C6=O)C(=O)O4 [PHYSALIN Y]
5,2.23 µM,COc1cc(O)c2c(=O)c(O)c(-c3ccc(OC)c(O)c3)oc2c1 [OMBUINE]
6,64 µM,C[C@]12C(=O)C[C@H](O)C=C1C=C[C@@H]1[C@@H]2CC[C@]2(O)C(=O)O[C@@]3(C)[C@H]4C[C@]5(C)[C@@H](CO[C@@]16O[C@@]32[C@H]5C6=O)C(=O)O4 [ISOPHYSALIN G]
7,64.3 µM,C[C@]12CCC(=O)C=C1CC[C@@H]1[C@@H]2[C@@H](O)C[C@@]2(C)[C@H]1CC[C@]2(O)C(=O)CO [HYDROCORTISONE]
8,2.57 µM,C=C1C(=O)O[C@@H]2C[C@@]1(C)[C@@H]1C(=O)[C@]3(O)O[C@]14[C@@]2(C)OC(=O)[C@@]4(O)CC[C@H]1[C@H]3[C@H](O)C=C2CC=CC(=O)[C@@]21C [PHYSALIN A]

row,Structure (SMILES),IC50
1,O=c1cc(-c2ccc(O)c(O)c2)oc2cc(O)cc(O)c12 [LUTEOLIN],7.39 µM
2,C[C@]12C(=O)C=CCC1=CC[C@@H]1[C@@H]2CC[C@]2(O)C(=O)O[C@@]3(C)[C@H]4C[C@]5(C)[C@@H](CO[C@@]16O[C@@]32[C@H]5C6=O)C(=O)O4 [PHYSALIN B],0.84 µM
3,C[C@@]12C[C@H]3OC(=O)[C@@H]1CO[C@]14O[C@]5([C@H]2C1=O)[C@@](O)(CC[C@H]1[C@H]4C[C@H]2O[C@]24CC=CC(=O)[C@]14C)C(=O)O[C@@]35C [PHYSALIN F],0.33 µM
